Reference: ChEMBL document CHEMBL1156470, “Inhibition of the activation of multiple serine proteases with a cathepsin C inhibitor requires sustained exposure to prevent pro-enzyme processing” (J Biol Chem, 2007)
Active and inactive are the calls of the source. The rule behind the calls is not given here.

Columns and labels:
U-937 = experiment: Effect on neutrophil elastase protein expression in human U937 cells at 30 uM after 7 days by Western blot; format: functional, cell-based
Cathepsin B = Cathepsin B (Homo sapiens, UniProt P07858); experiment: Inhibition of human recombinant cathepsin B after 10 mins
Procathepsin L = Procathepsin L (Homo sapiens, UniProt P07711); experiment: Inhibition of human recombinant cathepsin L after 10 mins
Pro-cathepsin H = target: T1, Pro-cathepsin H (Homo sapiens, UniProt P09668); experiment: Inhibition of human recombinant cathepsin H after 10 mins
T1 sequence (P09668 whole entry): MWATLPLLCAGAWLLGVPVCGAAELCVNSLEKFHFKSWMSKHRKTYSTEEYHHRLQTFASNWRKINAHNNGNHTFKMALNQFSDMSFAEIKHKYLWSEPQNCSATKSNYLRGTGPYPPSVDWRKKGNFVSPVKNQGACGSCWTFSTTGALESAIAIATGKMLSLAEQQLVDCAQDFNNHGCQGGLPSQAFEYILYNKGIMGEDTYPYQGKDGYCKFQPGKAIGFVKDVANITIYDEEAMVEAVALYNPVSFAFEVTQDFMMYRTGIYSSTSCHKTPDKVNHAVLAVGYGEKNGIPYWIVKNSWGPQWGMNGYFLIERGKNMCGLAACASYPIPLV

Myeloblastin = target: T2, Myeloblastin (Homo sapiens, UniProt P24158); experiment: Inhibition of proteinase-3 in human U937 cells; format: cell-based, U-937
T2 sequence (P24158 whole entry): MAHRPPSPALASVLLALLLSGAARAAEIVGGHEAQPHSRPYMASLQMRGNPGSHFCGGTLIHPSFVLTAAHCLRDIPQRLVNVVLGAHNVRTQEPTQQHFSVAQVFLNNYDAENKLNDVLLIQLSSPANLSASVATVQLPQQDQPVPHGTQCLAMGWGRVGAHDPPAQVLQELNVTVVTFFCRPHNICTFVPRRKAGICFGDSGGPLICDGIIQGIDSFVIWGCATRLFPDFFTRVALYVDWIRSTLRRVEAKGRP

Cathepsin G = target: T3, Cathepsin G (Homo sapiens, UniProt P08311); experiment: Blockade of cathepsin G processing in human U937 cells by densitometry; format: cell-based, U-937
T3 sequence (P08311 whole entry): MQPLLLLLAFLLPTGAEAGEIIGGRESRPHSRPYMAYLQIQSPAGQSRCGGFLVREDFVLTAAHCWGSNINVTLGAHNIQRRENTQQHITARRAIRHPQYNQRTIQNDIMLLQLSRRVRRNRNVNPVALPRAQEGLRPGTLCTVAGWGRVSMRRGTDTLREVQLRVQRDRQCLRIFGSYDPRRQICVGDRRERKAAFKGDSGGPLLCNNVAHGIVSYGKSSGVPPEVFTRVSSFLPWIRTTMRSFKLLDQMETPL
Summary of the method: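 U937 cells washed, plated at 2×10^6 cells/ml in methionine/glutamine-free RPMI, inhibitor or 0.5% Me₂SO added during 30 min starvation, pulsed with [³⁵S]methionine (10 μCi/ml) 30 min, re-seeded in complete medium with inhibitor and chased 3 h. Lysates bound to aprotinin-agarose 1 h at room temperature, SDS-PAGE and fluorography. CG band quantitated by densitometry as % inhibition vs vehicle.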

Neutrophil elastase [1] = target: T4, Neutrophil elastase (Homo sapiens, UniProt P08246); experiment: Blockade of neutrophil elastase processing in human U937 cells after 7 days by fluorogenic substrate cleavage assay; format: cell-based, U-937
T4 sequence (P08246 whole entry): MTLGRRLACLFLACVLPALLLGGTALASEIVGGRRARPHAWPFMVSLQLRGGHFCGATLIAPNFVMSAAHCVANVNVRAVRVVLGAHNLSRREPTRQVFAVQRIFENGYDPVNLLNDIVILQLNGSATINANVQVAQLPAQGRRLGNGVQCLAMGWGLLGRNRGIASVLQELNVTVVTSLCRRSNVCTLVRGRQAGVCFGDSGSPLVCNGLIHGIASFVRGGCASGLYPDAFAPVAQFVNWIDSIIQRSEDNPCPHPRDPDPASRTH
Summary of the method: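 U937 seeded at 1×10^5 cells/ml with vehicle or inhibitor, passaged and diluted 10-fold into fresh medium with compound on days 3 and 5, harvested day 7. Cells washed and lysed in 20 mM Tris pH 7.5, 100 mM NaCl, 0.2% NP-40. NE rate measured with 400 μM MeOSuc-AAPV-AMC (ex 370/em 450 nm, 10 min). % inhibition vs vehicle, four wells per point.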

[2] = target: T5, Cathepsin G (Mus musculus) (UniProt P28293); experiment: Inhibition of cathepsin G activity in beta-estradiol differentiated mouse EcoM-G cells at 10 uM after 3 days in the absence of estradiol; format: cell-based
T5 sequence (whole entry): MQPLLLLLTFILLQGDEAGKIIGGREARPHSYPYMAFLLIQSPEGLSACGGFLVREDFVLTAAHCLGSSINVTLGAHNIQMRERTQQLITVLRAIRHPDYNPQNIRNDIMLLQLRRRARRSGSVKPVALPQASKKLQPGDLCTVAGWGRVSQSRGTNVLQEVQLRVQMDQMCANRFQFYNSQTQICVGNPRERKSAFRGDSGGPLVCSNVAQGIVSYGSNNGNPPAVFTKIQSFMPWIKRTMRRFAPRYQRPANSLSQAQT
Summary of the method: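 EcoM-G cells seeded without β-estradiol to differentiate. 10 μM compound or vehicle added 24 h after estrogen removal, and aliquots taken over time up to 3 days. CG activity in extracts measured with 1 mM Suc-Ala-Ala-Pro-Phe-pNA, absorbance at 405 nm over 5 min, in 100 mM Tris pH 7.5, 1 M NaCl.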

Neutrophil elastase [3] = target: T6, Neutrophil elastase (Mus musculus, UniProt Q3UP87); experiment: Inhibition of neutrophil elastase activation in beta-estradiol differentiated mouse EcoM-G cells after 24 hrs; format: cell-based
T6 sequence (Q3UP87 whole entry): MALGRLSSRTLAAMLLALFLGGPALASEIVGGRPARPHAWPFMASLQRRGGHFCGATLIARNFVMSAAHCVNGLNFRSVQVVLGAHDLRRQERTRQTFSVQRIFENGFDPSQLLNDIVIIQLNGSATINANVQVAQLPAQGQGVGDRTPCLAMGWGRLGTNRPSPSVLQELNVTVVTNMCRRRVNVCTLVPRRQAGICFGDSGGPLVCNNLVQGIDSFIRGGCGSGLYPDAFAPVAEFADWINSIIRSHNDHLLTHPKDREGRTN
Summary of the method: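 EcoM-G cells (cultures <3 months old) washed and seeded at 0.5×10^6 cells/ml without β-estradiol. After 24 h, compound added in Me₂SO (final 0.5%), then cells differentiated a further 24 h, harvested and lysed. NE assayed with 400 μM MeOSuc-AAPV-AMC, CG with 1 mM Suc-AAPF-pNA (405 nm, 5 min), Pr-3 with 10 μM internally quenched substrate (ex 328/em 393 nm), all from the same lysates. IC50 from four-parameter Hill fit.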

[4] = target: T7, Neutrophil elastase (Homo sapiens) (UniProt P08246); conditions: U-937, 1 uM
T7 sequence (whole entry): T4 sequence (P08246 whole entry)

U-937 (Homo sapiens) = experiment: Effect on neutrophil elastase protein expression in human U937 cells at 30 uM after 7 days by Western blot

Sequence of Procathepsin L (P07711 whole entry): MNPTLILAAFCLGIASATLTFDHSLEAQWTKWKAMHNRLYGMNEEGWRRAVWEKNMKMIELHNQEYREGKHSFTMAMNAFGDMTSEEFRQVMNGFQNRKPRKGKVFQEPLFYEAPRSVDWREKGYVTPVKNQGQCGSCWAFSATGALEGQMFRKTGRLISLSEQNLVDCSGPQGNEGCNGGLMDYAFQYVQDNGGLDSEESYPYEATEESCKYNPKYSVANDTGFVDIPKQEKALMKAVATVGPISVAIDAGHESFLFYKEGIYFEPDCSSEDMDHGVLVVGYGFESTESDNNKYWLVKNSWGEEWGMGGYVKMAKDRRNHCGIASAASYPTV

IC50 (Cathepsin B): > 50000 nM
IC50 (Procathepsin L): 5400 nM
IC50 (Pro-cathepsin H): > 50000 nM
IC50 (Myeloblastin): > 50000 nM
IC50 (Cathepsin G): 150 nM
IC50 (Neutrophil elastase [1]): 220 nM
Activity [2]: Active
IC50 (Neutrophil elastase [3]): 160 nM
inhibition [4]: > 90%
Structure (SMILES): N#C[C@@]1(NC(=O)[C@@H](N)Cc2cccs2)C[C@@H]1c1ccccc1.O=C(O)C(F)(F)F
Activity (U-937): inactive
Activity (U-937 (Homo sapiens)): inactive
